Data from ChEMBL document CHEMBL1212860, “Further optimization of novel pyrrole 3-carboxamides for targeting serotonin 5-HT(2A), 5-HT(2C), and the serotonin transporter as a potential antidepressant” (Bioorg Med Chem, 2010).

What was measured:
[1] = molecular target: Voltage-gated inwardly rectifying potassium channel KCNH2 (Homo sapiens, UniProt Q12809); test: Inhibition of human recombinant ERG channel expressed in HEK293 cells
[2] = molecular target: 5-hydroxytryptamine receptor 2A (Homo sapiens, UniProt P28223); test: Displacement of [3H]ketanserin from human recombinant 5HT2A expressed in CHOK1 cells; type: cell-based, CHO-K1
Chain of 5-hydroxytryptamine receptor 2A (P28223 whole entry): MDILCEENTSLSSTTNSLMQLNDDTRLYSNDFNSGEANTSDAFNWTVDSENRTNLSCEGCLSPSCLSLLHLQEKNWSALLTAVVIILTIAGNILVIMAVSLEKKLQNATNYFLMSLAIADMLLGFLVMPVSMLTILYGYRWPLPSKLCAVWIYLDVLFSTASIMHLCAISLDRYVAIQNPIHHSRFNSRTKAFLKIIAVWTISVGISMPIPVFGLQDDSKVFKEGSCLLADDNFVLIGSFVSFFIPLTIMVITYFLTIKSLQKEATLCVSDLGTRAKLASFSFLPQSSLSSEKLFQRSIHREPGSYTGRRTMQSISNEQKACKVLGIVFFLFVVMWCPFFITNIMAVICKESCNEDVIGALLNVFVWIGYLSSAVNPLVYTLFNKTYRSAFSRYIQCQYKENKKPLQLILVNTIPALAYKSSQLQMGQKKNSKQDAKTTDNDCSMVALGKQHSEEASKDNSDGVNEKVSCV
Method in brief: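 Human recombinant 5-HT2A membranes from CHO-K1 cells were incubated with 1 nM [3H]ketanserin, with mianserin defining nonspecific binding. Incubation was 60 min at 27 °C in 50 mM Tris-HCl pH 7.4 with 4 mM CaCl2 and 0.1% ascorbic acid. Filtered on glass fibre presoaked in 0.5% PEI, washed, and counted. IC50 by nonlinear regression from 7–8 concentrations in duplicate.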

[3] = molecular target: T1, 5-hydroxytryptamine receptor 2C (Homo sapiens, UniProt P28335); test: Displacement of [3H]mesulergine from human recombinant 5HT2C expressed in CHOK1 cells; type: cell-based, CHO-K1
T1 sequence (P28335 whole entry): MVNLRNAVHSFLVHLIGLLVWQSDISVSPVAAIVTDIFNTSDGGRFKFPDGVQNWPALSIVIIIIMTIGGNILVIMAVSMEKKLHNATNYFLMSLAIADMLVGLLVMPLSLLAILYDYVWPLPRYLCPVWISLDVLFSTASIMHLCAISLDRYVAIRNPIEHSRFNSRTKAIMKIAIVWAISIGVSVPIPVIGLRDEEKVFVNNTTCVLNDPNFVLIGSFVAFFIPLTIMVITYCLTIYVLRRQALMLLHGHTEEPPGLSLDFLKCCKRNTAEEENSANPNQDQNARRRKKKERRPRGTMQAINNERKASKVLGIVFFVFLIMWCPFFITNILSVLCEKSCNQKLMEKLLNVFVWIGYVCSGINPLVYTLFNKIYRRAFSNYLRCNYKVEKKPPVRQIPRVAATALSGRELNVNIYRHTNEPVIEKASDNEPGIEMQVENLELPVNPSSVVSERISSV
Method in brief: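 Frozen CHO-K1 membranes with human recombinant 5-HT2C were incubated with 1.3 nM [3H]mesulergine in 50 mM Tris-HCl pH 7.4 with 0.1% ascorbic acid and 4 mM CaCl2 for 60 min at 27 °C. Nonspecific binding was set with 100 mianserin. Stopped by rapid filtration on glass fibre presoaked in 0.5% PEI.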

[4] = molecular target: Sodium-dependent serotonin transporter (Homo sapiens, UniProt P31645); test: Displacement of [3H]imipramine from human SERT expressed in HEK293 cells; type: cell-based
Chain of Sodium-dependent serotonin transporter (P31645 whole entry): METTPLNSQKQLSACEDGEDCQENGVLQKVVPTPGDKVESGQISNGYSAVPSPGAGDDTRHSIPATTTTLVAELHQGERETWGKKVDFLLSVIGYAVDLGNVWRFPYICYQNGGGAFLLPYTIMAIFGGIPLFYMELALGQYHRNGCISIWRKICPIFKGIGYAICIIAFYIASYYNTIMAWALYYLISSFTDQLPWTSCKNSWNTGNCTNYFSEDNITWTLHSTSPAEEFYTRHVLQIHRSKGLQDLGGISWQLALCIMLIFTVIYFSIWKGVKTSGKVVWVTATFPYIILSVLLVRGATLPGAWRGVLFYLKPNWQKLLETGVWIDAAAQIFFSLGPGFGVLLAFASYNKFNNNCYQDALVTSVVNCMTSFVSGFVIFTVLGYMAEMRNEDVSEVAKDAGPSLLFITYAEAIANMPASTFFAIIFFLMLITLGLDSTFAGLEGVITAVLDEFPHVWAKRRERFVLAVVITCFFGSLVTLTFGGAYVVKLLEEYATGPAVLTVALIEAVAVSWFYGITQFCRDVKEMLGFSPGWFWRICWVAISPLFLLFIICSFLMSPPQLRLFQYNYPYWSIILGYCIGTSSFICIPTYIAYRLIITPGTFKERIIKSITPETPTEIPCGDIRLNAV
Method in brief: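 Membranes from 293 cells expressing SERT were incubated with 2 nM [3H]imipramine in 50 mM Tris-HCl pH 7.4 with 120 mM NaCl and 5 mM KCl for 30 min at 27 °C. Filtered through glass fibre presoaked in 0.5% PEI, then washed with ice-cold 50 mM Tris-HCl pH 7.4 containing 0.9% NaCl.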

Mus musculus = test: Locomotor activity in mouse assessed as distance traveled by animal in horizontal locomotion at 25 mg/kg, po after 60 mins measured for 30 mins by spontaneous locomotor activity; type: functional
Method in brief: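 Mice were dosed orally at 25 mg/kg and acclimated to the chamber for 10 min. Horizontal distance travelled (cm) was then recorded over 30 min by automated video tracking. Testing ran between 09:00 and 17:00 h. Mean ± SEM of 6–7 mice.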

Chain of Voltage-gated inwardly rectifying potassium channel KCNH2 (Q12809 whole entry): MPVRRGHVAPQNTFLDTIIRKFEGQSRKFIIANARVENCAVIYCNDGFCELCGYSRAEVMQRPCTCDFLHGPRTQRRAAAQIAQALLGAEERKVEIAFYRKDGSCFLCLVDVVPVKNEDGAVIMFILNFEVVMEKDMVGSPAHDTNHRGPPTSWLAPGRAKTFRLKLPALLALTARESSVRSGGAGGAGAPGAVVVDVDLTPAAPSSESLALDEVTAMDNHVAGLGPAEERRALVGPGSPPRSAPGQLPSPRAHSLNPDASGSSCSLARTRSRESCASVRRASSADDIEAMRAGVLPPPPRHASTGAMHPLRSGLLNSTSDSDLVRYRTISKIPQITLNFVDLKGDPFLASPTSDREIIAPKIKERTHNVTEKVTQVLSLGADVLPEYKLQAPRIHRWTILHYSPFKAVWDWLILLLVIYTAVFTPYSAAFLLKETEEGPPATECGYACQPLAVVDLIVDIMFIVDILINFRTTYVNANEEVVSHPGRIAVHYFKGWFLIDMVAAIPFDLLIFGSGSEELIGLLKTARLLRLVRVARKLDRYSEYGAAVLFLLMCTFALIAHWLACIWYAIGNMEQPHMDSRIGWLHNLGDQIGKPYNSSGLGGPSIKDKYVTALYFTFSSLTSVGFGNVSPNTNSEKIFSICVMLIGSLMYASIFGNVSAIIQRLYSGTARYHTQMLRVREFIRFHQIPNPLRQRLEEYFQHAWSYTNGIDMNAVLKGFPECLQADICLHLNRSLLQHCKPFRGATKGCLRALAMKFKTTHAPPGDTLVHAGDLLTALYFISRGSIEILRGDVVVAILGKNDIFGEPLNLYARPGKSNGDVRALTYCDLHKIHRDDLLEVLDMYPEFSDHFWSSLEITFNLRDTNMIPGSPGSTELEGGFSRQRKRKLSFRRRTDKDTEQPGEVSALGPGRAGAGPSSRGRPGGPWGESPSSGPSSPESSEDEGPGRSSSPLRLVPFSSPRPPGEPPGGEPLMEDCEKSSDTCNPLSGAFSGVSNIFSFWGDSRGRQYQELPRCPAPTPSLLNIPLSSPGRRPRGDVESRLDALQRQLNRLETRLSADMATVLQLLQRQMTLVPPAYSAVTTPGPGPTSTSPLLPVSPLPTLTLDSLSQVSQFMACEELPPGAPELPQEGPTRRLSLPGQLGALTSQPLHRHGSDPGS

Q: `Cc1[nH]c(-c2ccccc2)cc1C(=O)NCCCN1CCN(c2cccc(Cl)c2Cl)CC1` was tested. Which IC50 [1] did it give?
A: 100 nM

Q: How did the IC50 [1] turn out when `CCCn1c(-c2ccccc2)cc(C(=O)NCCCN2CCN(c3cccc(Cl)c3Cl)CC2)c1C` was run?
A: 540 nM

Q: How did the IC50 [1] turn out when `Cc1c(C(=O)NCCCN2CCN(c3cccc(Cl)c3Cl)CC2)cc(-c2cccnc2)n1C` was run?
A: 6800 nM

Q: What about the IC50 [2] of the same compound?
A: 209 nM

Q: And the IC50 [3]?
A: 92 nM

Q: What about the IC50 [4] of the same compound?
A: 7 nM

Q: With `Cc1c(Cl)cccc1N1CCN(CCNC(=O)c2cc(-c3ccccc3)n(C)c2C)CC1` as the compound, how does the Activity (Mus musculus) read?
A: 7100 cm

Q: And the IC50 [3]?
A: 233 nM

Q: What about the IC50 [4] of the same compound?
A: 64 nM

Q: How did the IC50 [2] turn out when `Cc1c(Cl)cccc1N1CCN(CCNC(=O)c2cc(C(C)(C)C)n(C)c2C)CC1` was run?
A: 54 nM

Q: What about the Activity (Mus musculus) of the same compound?
A: 6217 cm

Q: And the IC50 [3]?
A: 210 nM

Q: What about the IC50 [4] of the same compound?
A: 315 nM

Q: Which results are given for `Cc1c(C(=O)NCCCN2CCN(c3ccccc3Br)CC2)cc(-c2ccccc2)n1C`?
A: IC50 [2]: 221 nM; IC50 [3]: 633 nM; IC50 [4]: 225 nM

Q: With `Cc1c(C(=O)NCCCN2CCN(c3cccc4cccnc34)CC2)cc(-c2ccccc2)n1C` as the compound, how does the IC50 [2] read?
A: 352 nM

Q: And the IC50 [3]?
A: 233 nM

Q: And the IC50 [4]?
A: 22 nM

Q: How did the IC50 [2] turn out when `Cc1ccc2cccc(N3CCN(CCCNC(=O)c4cc(-c5ccccc5)n(C)c4C)CC3)c2n1` was run?
A: 832 nM

Q: And the IC50 [3]?
A: 653 nM

Q: And the IC50 [4]?
A: 300 nM

Q: With `CCCn1c(-c2ccccc2)cc(C(=O)NCCCN2CCN(c3ccc(Cl)c(Cl)c3)CC2)c1C` as the compound, how does the IC50 [2] read?
A: 54 nM

Q: What about the IC50 [3] of the same compound?
A: 324 nM

Q: What about the IC50 [4] of the same compound?
A: 284 nM

Q: Which results are given for `CCCn1c(-c2ccccc2)cc(C(=O)NCCCN2CCN(c3cccc(Br)c3)CC2)c1C`?
A: IC50 [2]: 221 nM; IC50 [3]: 633 nM; IC50 [4]: 225 nM

Q: With `CCCn1c(-c2ccccc2)cc(C(=O)NCCCN2CCN(c3cccc(OC)c3)CC2)c1C` as the compound, how does the IC50 [2] read?
A: 153 nM

Q: What about the IC50 [3] of the same compound?
A: 452 nM

Q: What about the IC50 [4] of the same compound?
A: 322 nM

Q: What does the source list for `CCCn1c(-c2ccccc2)cc(C(=O)NCCCN2CCN(c3cc(F)ccc3F)CC2)c1C`?
A: IC50 [2]: 135 nM; IC50 [3]: 1010 nM; IC50 [4]: 854 nM

Q: For `CCCn1c(-c2ccccc2)cc(C(=O)NCCCN2CCN(c3cccc(C(F)(F)F)c3)CC2)c1C`, which IC50 [2] is on record?
A: 410 nM

Q: What about the IC50 [3] of the same compound?
A: 619 nM

Q: And the IC50 [4]?
A: 381 nM

Q: Which results are given for `CCCn1c(-c2ccccc2)cc(C(=O)NCCCN2CCN(c3cccc4cccnc34)CC2)c1C`?
A: IC50 [2]: 210 nM; IC50 [3]: 420 nM; IC50 [4]: 82 nM

Q: For `CCCn1c(-c2ccccc2)cc(C(=O)N(C)CCCN2CCN(c3cccc(C)c3C)CC2)c1C`, which IC50 [1] is on record?
A: 700 nM

Q: What about the IC50 [2] of the same compound?
A: 17 nM

Q: And the IC50 [3]?
A: 12 nM

Q: What about the IC50 [4] of the same compound?
A: 163 nM

Q: For `Cc1c(C(=O)N(C)CCCN2CCN(c3cccc(Cl)c3Cl)CC2)cc(-c2ccccc2)n1C`, which IC50 [1] is on record?
A: 500 nM

Q: And the IC50 [3]?
A: 35 nM

Q: For `CCCn1c(-c2ccccc2)cc(C(=O)N(C)CCCN2CCN(c3cccc(Cl)c3Cl)CC2)c1C`, which IC50 [3] is on record?
A: 21 nM

Q: Which IC50 [2] does the source give for `Cc1c(C(=O)NCCN2CCN(c3cccc(Cl)c3Cl)CC2)c(C)n(C)c1-c1ccccc1` here?
A: 33 nM

Q: What about the IC50 [3] of the same compound?
A: 16 nM

Q: What about the IC50 [4] of the same compound?
A: 78 nM

Q: Which IC50 [2] does the source give for `CCn1c(-c2ccc(Cl)cc2)cc(C(=O)NCCCN2CCN(c3cccc(Cl)c3Cl)CC2)c1C` here?
A: 153 nM

Q: And the IC50 [3]?
A: 22 nM

Q: And the IC50 [4]?
A: 629 nM

Q: What does the source list for `Cc1cccc(N2CCN(CCNC(=O)c3cc(C(C)(C)C)n(C)c3C)CC2)c1C`?
A: IC50 [1]: 11800 nM; IC50 [2]: 36 nM; IC50 [3]: 2230 nM; IC50 [4]: 908 nM

Q: Which results are given for `Cc1cccc(N2CCN(CCCNC(=O)c3cc(C(C)(C)C)n(C)c3C)CC2)c1C`?
A: IC50 [2]: 386 nM; IC50 [3]: 1140 nM; IC50 [4]: 252 nM

Q: Which IC50 [2] does the source give for `Cc1c(C(=O)NCCN2CCN(c3cccc(Cl)c3Cl)CC2)cc(C(C)(C)C)n1C` here?
A: 50 nM

Q: What about the IC50 [3] of the same compound?
A: 109 nM

Q: And the IC50 [4]?
A: 45 nM

Q: `CCCn1c(-c2ccccn2)cc(C(=O)NCCCN2CCN(c3cccc(Cl)c3Cl)CC2)c1C` was tested. Which IC50 [1] did it give?
A: 1000 nM

Q: Which results are given for `Cc1c(C(=O)NCCCN2CCN(c3ccncc3)CC2)cc(-c2ccccc2)n1C`?
A: IC50 [2]: 4560 nM; IC50 [3]: 5260 nM; IC50 [4]: > 10000 nM

Q: With `Cc1[nH]c(-c2ccccn2)cc1C(=O)NCCCN1CCN(c2cccc(Cl)c2Cl)CC1` as the compound, how does the IC50 [3] read?
A: 221 nM
